Experimental data published in the EternaBench riboswitch data.

Tested on: MS2 coat protein
Assay: apparent Kd, MS2 coat protein; higher = weaker binding; RNA-MaP array; FMN 200 µM where present
Outline: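 The apparent Kd comes from binding curves fitted cluster by cluster, filtered, and summarised as a median. Those curves followed SNAP-549-labelled MS2 coat protein from 0.7 or 1.5 nM, doubling to 3 µM, on Illumina sequencing-chip clusters where stalled E. coli RNA polymerase had transcribed the designs, without and then with constant ligand. The buffer was 100 mM Tris-HCl pH 7.5, 80 mM KCl, 4 mM MgCl2, BSA, DTT, yeast tRNA and Tween-20, and green signal was normalised to red-channel RNA signal and control-cluster median Fmax.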

[1] = designed as: OFF switch for flavin mononucleotide, no ligand
[2] = ligand present: flavin mononucleotide, designed as: OFF switch for flavin mononucleotide
[3] = designed as: ON switch for flavin mononucleotide, no ligand
[4] = ligand present: flavin mononucleotide, designed as: ON switch for flavin mononucleotide

| Sequence | apparent Kd [1] [µM] | apparent Kd [2] [µM] | apparent Kd [3] [µM] | apparent Kd [4] [µM] |
| --- | --- | --- | --- | --- |
| AGGGUGGGAGGAUAUCCAAUAUAUGACAUGAGGAUCACCCAUGUUUCCACUCGUACCUCCGGAGAAGGCCCUUCCA | 0.0199 | 0.0197 | – | – |
| AGGUAACAUGAGGAUCACCCAUGUAAGGUGAACGUAGGAUAUCGAGGAGGUAGGGUAGGCCGAGAAGGACGAGGAG | – | – | 0.293 | 0.179 |
| AGGUGUCCUGAGAAAUUUCUCGACAUGAGGAUCACCCAUGUAGAGGAUAUCGACGCUGUGCGGUUCGAGAAGGCUACACGAAUU | 0.0126 | 0.0943 | – | – |
| AGUAAGAUGCAGAAGGUGUCAGCGAGAGCUGCGACAUGAGGAUCACCCAUGUGUCGGUGACGACACAAGGAUAUGCAUCUUACA | – | – | 0.407 | 0.227 |
| AGUACCAUGUAGAAGGGAUAUCUGAUUCAGAUAUCAGGAUAUACAUGAGGAUCACCCAUGUAAAUGUACUCCACGAAAGUGGAA | 0.0221 | 0.0638 | – | – |
| AGUAUGAGAGGAUAUACGAAUAAACAUGGAAACAUGAUGGGACAUGAGGAUCACCCAUGUAGAAGGCUCGUACA | 0.118 | 0.358 | – | – |
| AGUCAGAGCAGAGGAUAUAUACAUGAGGAUCACCCAUGUGACUGACUAUGCUAGAAAUAGUAUGUAUAGAAGGCUGCUCUGACA | 0.188 | 0.466 | – | – |
| AGUCAUACAGGAUAUACAUGAGGAUCACCCAUGUAUAUCCUACAUGGGUGAUCCUCAUGUAGAAGGGUAUGACA | 0.0135 | 0.0116 | – | – |
| AGUCCUGAUGUUAGGAUAUGCAACUAGCCAUUGUAGCAGAAGGAACAUGAGGAUCACCCAUGUACAAAGACCCA | 0.0301 | 0.0554 | – | – |
| AGUCGGAGCAGAGGAUAUACAUGAGGAUCACCCAUGUAAAUGGAAGAAGACUGGAAACAGUCAAUGUAGAAGGCUGCUCCGACA | 0.121 | 0.625 | – | – |
| AGUCGGAGCAGAGGAUAUACAUGAGGAUCACCCAUGUAAUAAAGUGAAGCCUGGUAACAGGCAAUGUAGAAGGCUGCUCCGACA | 0.0114 | 0.0777 | – | – |
| AGUCGGAGCAGAGGAUAUACAUGAGGAUCACCCAUGUAAUAGGAUGAAGCCUGGAAACAGGCAAUGUAGAAGGCUGCUCCGACA | 0.0601 | 0.589 | – | – |
| AGUCGGAGCAGAGGAUAUUACAUGAGGAUCACCCAUGUAUAAAGAUCAAGCUGGAAACAGCAAUGUAAGAAGGCUGCUCCGACA | 0.0574 | 0.321 | – | – |
| AGUCGGAGCAGAGGAUAUUACAUGAGGAUCACCCAUGUAUUAAAUGGAAGCUGGAAACAGCAAUGUAAGAAGGCUGCUCCGACA | 0.0624 | 0.284 | – | – |
| AGUCGGCAUGAGAAGGGUUACAUGAGGAUCACCCAUGUGAUCAAAUCGUUAACAGGAUAUCAGGCGUCGGGCUUUGCCCGGAGG | 0.0164 | 0.106 | – | – |
| AGUGACGACACAGGAUAUGCUGGACUUUGUCCAGCAGAAGGGUGUUAACAUGAGGAUCACCCAUGUAUCGUCACCAAAUUUAAU | – | – | 0.628 | 0.0341 |
| AGUGCCUCGAGAGGAUAUACAUGAGGAUCACCCAUGUAAGUAGAGGUGGAAACACCUCUACAAAUGUAGAAGGCUCGAGGCACA | 0.018 | 0.0522 | – | – |
| AGUGCGUAUGUGAGGAUAUGCUGGUCCUUGGAUCAGCAGAAGGCACAUGAGGAUCACCCAUGUGGUGUCGUACA | 0.342 | 0.0249 | – | – |
| AGUGUCAUCGAGAAGGCCUCAACAUGAGGAUCACCCAUGUUGCAAAAUGGGAGGAUAUCGAAAAAACAGCUACGUUUCGUAGCA | – | – | 0.0226 | 0.00517 |
| AGUGUCAUCGAGAAGGCCUCAUGACAUGAGGAUCACCCAUGUUAGCAUGGGAGGAUAUCGAUGAUACAGCUACGUUUCGUAGCA | – | – | 0.17 | 0.0514 |
| AGUGUCAUUUAGAAGGCCUCAUGACAUGAGGAUCACCCAUGUUAUCAUGGGAGGAUAUGGAUGAUAUAGUUAUGUUUCGUAGUA | – | – | 0.307 | 0.112 |
| AGUUAAUAUCGAGGAUAUCCUCAGAAACAUGAGGAUCACCCAUGUAGAAUGGGAGAAGGCGAUAUUAACAGCAUGUUACAUGCA | – | – | 0.182 | 0.0279 |
| AGUUAAUAUCGAGGAUAUCCUCAUCUACAUGAGGAUCACCCAUGUAAACAUGGAGAAGGCGAUAUUAACAGCAUGUUACAUGCA | – | – | 0.259 | 0.0149 |
| AGUUAAUAUCGAGGAUAUGUCUAGACACAUGAGGAUCACCCAUGUAUGUGUAUAGAAGGCAAAAUUAACAGCAUGUUACAUGCA | – | – | 0.0307 | 0.0249 |
| AGUUAAUGCACAUGAGGAUCACCCAUGUCACUUUAUAGAAGACAGGAUAUGCAUGCCAUCAAUGUGCAGAAGGGUCAUCACCGA | – | – | 0.081 | 0.195 |
| AGUUGGCGAGGAUAUACAUGAGGAUCACCCAUGUGAGAGAAAAAAGUGAGAAAGAAAAGUAGAAGGCGCUGACA | 0.0453 | 0.217 | – | – |
| AGUUGUAAUACAGGAUAUAUAUUAUUUUUAUUUAUAGAAGGGUAAUCACAUGAGGAUCACCCAUGUAUAUACGAGGAAGAAGAG | – | – | 0.291 | 0.329 |
| AGUUUUGUACAUGAGGAUCACCCAUGUUAAUAUGUGGUAGUCAGAAGGCAUUGUUAGAGUUUAAAUGAGGAUAUGAAUAUUCAG | – | – | 0.0728 | 0.033 |

| Sequence | apparent Kd [1] [µM] | apparent Kd [2] [µM] | apparent Kd [3] [µM] | apparent Kd [4] [µM] |
| --- | --- | --- | --- | --- |
| AUAAACGAUCAGGAUAUAUCAAAUCAUAGCUUGAUAGAAGGGAUCACAUGAGGAUCACCCAUGUGAUCUUCUUA | 0.014 | 0.0158 | – | – |
| AUAAAGCGAGGAUAUACAUGAGGAUCACCCAUGUGGCAGCCAGGUAGGAGUGACGUCGGUAGAAGGCGCACCCU | 0.0319 | 0.0356 | – | – |
| AUAAAUAUAGCGAUAUGAUCGAGAGAUCAUGUCGCUAAUAUUAGAAGGACAUGAGGAUCACCCAUGUAGGAUAUGGGAGUAUAA | – | – | 0.107 | 0.0551 |
| AUAAGCUCGUCAGGAUAUACGUCACUGCGUCAGCAGUGUGGUAAGAUCACAUGAGGAUCACCCAUGUAGAAGGGACGAGCUGAU | 0.0147 | 0.266 | – | – |
| AUAAGUCGAGGAUAUACGGGAUGCUAGCGAAAGCUAGCAUAACAUGAGGAUCACCCAUGUAGAAGGCGACAAUA | 0.0562 | 0.104 | – | – |
| AUAAUUUUAUAUAUCAUUUUAAUCAGAAGGCAUAACAUGAGGAUCACCCAUGUAUAUUAUUGUUAUGAGGAUAUGAUUUGGUUA | 0.0191 | 0.0783 | – | – |
| AUAAUUUUAUAUAUCUUUUUAAUCAGAAGGCAUAACAUGAGGAUCACCCAUGUAUAUUAUAGUUAUGAGGAUAUGAUUUGGUUA | 0.00894 | 0.0113 | – | – |
| AUACAUGAGGAUCACCCAUGUUACUGGGUCUAUAUAGAACGUAGAAGGAUGUAUUUACACAUAACAUAGGAUAUACUUUAUAGU | 0.0552 | 0.0419 | – | – |
| AUACCACGAGGAUAUCGUCUAUAAUACAUGAGGAUCACCCAUGUUAUAUAUGUAAUGUUUCGAGAAGGCGUGUUUU | 0.0166 | 0.0129 | – | – |
| AUACUCAUGUAAGGAUAUGCGGCCGUUUCGGCUGCAGAAGGUACUAUAAUACAUGAGGAUCACCCAUGUCUCUCGCAUUGCGAG | – | – | 0.556 | 0.0614 |
| AUAGAAGACUAGAAGGACCUAGUUGUAUAUUGUCGAGGUAUAUAAUUAGGUAGGAUAUGGGACAUGAGGAUCACCCAUGUCUUG | – | – | 0.00827 | 0.0075 |
| AUAGACAUACAGCCACAUGAGGAUCACCCAUGUACGCUGACGAGAAGGGUCAGCUAGCAGAGGUGACAGGAUAUCGGACAUGAA | – | – | 0.149 | 0.089 |
| AUAGCAUACCGAGGAUAUUCAUAUAAUAAAUAAACAUGAGGAUCACCCAUGUGGCGAAAGCCUAGGGAGAAGGCGGAAUGCUAA | – | – | 0.218 | 0.0233 |
| AUAGCCGGGAGGUAAACUCGUGCGGCAGAAGGGUGAUACUGGACAUGAGGAUCACCCAUGUGCACACAGGAUAUGCCCGCGAGC | – | – | 0.159 | 0.0333 |
| AUAGCGCCCGAGAAGGACGUACCACAUGUUGAUCACCGAUAUAAGGAACGUAGGAUAUUGGACAUGAGGAUCACCCAUGUGGAU | – | – | 0.122 | 0.0471 |
| AUAGCUCCCUAGAAGGGCCAACGACAAUUGCAUCACGUAGUUGGCGUAGGUAGGAUAUGGGACAUGAGGAUCACCCAUGUGUAG | – | – | 0.027 | 0.0161 |
| AUAGUACAUGAGGAUCACCCAUGUCAGGAUAUCGGAUGUGACAUGAAAAAAAUGUUAAUGAGAAGGGACUAUAA | 0.0436 | 0.049 | – | – |
| AUAGUGCGCGAGAAGGACGUACCACAUGUUGAUCACCGAUAUAAGGAACGUAGGAUAUUGCACAUGAGGAUCACCCAUGUGGAU | – | – | 0.0166 | 0.0213 |
| AUAGUUAGUAUAGAUGAGGGCAGCAGAAGGCAAUAUGCUUGUGCCGACAUGAGGAUCACCCAUGUUGAGGAUAUGCGUCCUUCG | 0.006 | 0.0169 | – | – |
| AUAUAAUAUCAGGAUAUGACUAGCUUCGGCUAGUCAGAAGGGAUGACAUGAGGAUCACCCAUGUGAUCAUAUAU | 0.0357 | 0.153 | – | – |
| AUAUAGUCAGGAUAUCGAAGUGUGUGUUGGUUUGUAAUUUACGAGAAGGGACAUGAGGAUCACCCAUGUAGGAA | 0.0401 | 0.0349 | – | – |
| AUAUAUAACUAAGGAUAUCUGUAUUUUGUUGAAACAUGAGGAUCACCCAUGUUCAUGAAAUUAUAGGAGAAGGUAGAUAUAUAU | – | – | 0.00493 | 0.00454 |
| AUAUAUACAAAGUUACAUGAGGAUCACCCAUGUUUAUUGGGAAGAAGGGUAACAUUAUUAGAUGUAUAGGAUAUUUCACAAUUG | – | – | 0.599 | 0.327 |
| AUAUCAUACCAAGGAUAUUUAGGACUUGUGUAGACAUGAGGAUCACCCAUGUGGCGUUAGUCACGGGAGAAGGUGGUAUGAUAU | – | – | 0.083 | 0.0185 |
| AUAUCCAAUCAAGGAUAUGUAUUAAAGAUUUGAAAACAUGAGGAUCACCCAUGUAUAUGGUGGGAACAGAAGGUGAAUAAGUAA | 0.14 | 0.164 | – | – |
| AUAUCCUAGAUAGGAUAUACUGAGGUUGAAUGGGUAGAAGGAUCGUUAGGGAAGACUACAUGAGGAUCACCCAUGUUGUUUAUU | – | – | 0.116 | 0.0929 |
| AUAUCCUUUUUAUACAUGAGGAUCACCCAUGUUUUUCUUACGUAGGAUAUCGUUGUUUUUUUUUACGAGAAGGACGUAGAAUGU | – | – | 0.0236 | 0.0239 |
